# Laboratory results published in PubChem BioAssay AID624013 (Broad Institute, 2012).
# Where “and” joins values, the source holds several entries; their conditions need not be identical. Equal entries are not always repeated. Calls of active or inactive are those of the source.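 Rule for the calls: active = compounds whose fitted growth inhibition curve reaches half effect at or below twice the top tested dose; inconclusive = flat inhibition between 30 and 70 percent, or poor fit; inactive = the rest.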
# Tested on: not listed separately
# Assay: C. glabrata growth inhibition on glucose, dose response, glucose medium, plate reader, dry powder, set 4 (AID 624013)
# Conditions: Candida glabrata growth, glucose medium, OD600, 48 h; at 3 µM (top of the series)
# Outline: (§1)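 Test system: Candida glabrata cells | Buffer or medium: CSM medium supplemented with glucose | Timing: 48 h at 30 °C, no shaking | Technique: OD600 absorbance | Controls: Amphotericin B 10 µM, positive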
row,Structure (SMILES),"activity change, negative = inhibition"
1,C/C=C/[C@@H]1[C@H]2C[C@@H](C)CC[C@@H]2C(C)=C[C@H]1C(=O)c1c(O)c(-c2ccc(O)cc2)c[nH]c1=O,-2.31% (inactive)
2,CCOC(=O)N1C(=O)C2(CCCCC2)N(c2ccc(Cl)cc2)C1=S,-19.6% (inactive)
3,CCOC(=O)N1C(=O)C2(CCCCC2)N(c2cccc(C)c2)C1=S,-14.7% (inactive)
4,CCOC(=O)N1C(=O)C2(CCCCC2)N(c2ccccc2)C1=S,-11.8% (inactive)
5,CCOC(=O)N1C(=O)C2(CCCCC2)N(c2ccc(C#N)cc2)C1=S,-17% (inactive)
6,CCOC(=O)N1C(=O)C2(CCCCC2)N(c2ccc(F)cc2)C1=S,-16.3% (inactive)
7,CCOC(=O)N1C(=O)C2(CCCCC2)N(c2ccc(C)cc2)C1=S,-13.3% (inactive) and -16.5% (inactive)

# Tested on: Candida glabrata growth, glucose medium, OD600, 48 h
# Assay: as above
# Conditions: not given
# Outline: as §1
row,Structure (SMILES),AC50
1,CC1/C=C/C=C\C=C\C=C\C=C\C=C\C=C\C(O[C@H]2OC(C)C(O)C(N)C2O)CC2OC(O)(CC(O)CC(O)C(O)CCC(O)CC(O)CC(=O)OC(C)C(C)C1O)CC(O)C2C(=O)O (stereo partly drawn),2120 nM
